Results reported in the EternaBench riboswitch data.

System: MS2 coat protein
Assay: apparent Kd, MS2 coat protein; higher = weaker binding; RNA-MaP array; FMN 200 µM where present
Procedure, shortened: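 The titrant was SNAP-549-labelled MS2 coat protein, run from 0.7 or 1.5 nM in doubling steps to 3 µM. It was applied to designs transcribed by stalled E. coli RNA polymerase on Illumina sequencing-chip clusters, without ligand first and then with constant ligand, in 100 mM Tris-HCl pH 7.5, 80 mM KCl, 4 mM MgCl2, BSA, DTT, yeast tRNA and Tween-20. The apparent Kd is the median of filtered per-cluster binding-curve fits, with green signal normalised to red-channel RNA signal and control-cluster median Fmax.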

[1] = designed as: OFF switch for flavin mononucleotide, no ligand
[2] = ligand present: flavin mononucleotide, designed as: OFF switch for flavin mononucleotide
[3] = designed as: ON switch for flavin mononucleotide, no ligand
[4] = ligand present: flavin mononucleotide, designed as: ON switch for flavin mononucleotide

Sequence	apparent Kd [1]	apparent Kd [2]	apparent Kd [3]	apparent Kd [4]
GCUUUUAAGGGAGGAUAUUGUUACAUGAGGAUCACCCAUGUGGCGGGAUGAUAUCUUAACAGGAACGAGAAGGCCCAAACGCGA	35.7 nM	65.4 nM	–	–
AAGCUCGUGUGAGGAUAUGCCGCCGUUUCGGCUGCAGAAGGUGCUACGUUACAUGAGGAUCACCCAUGUCUCUGUUGUUUCGUC	–	–	29.9 nM	24.8 nM
UAUAUAUAGUAAGGAUAUGUAUAAAUUUUAUAAACAGAAGGUACUGACAUGAGGAUCACCCAUGUUUUAGUGUGGGCAUGUAGA	96.2 nM	147 nM	–	–
ACAUGAGGAUCACCCAUGUUAAAUGAGGAUAUAUGACUGCACAUGAGGUUCACCCAUGUUCUACCGUAGAAGGUAUAAAUAAUU	–	–	71.7 nM	76.1 nM
UGGUACUAGGGAGGAUAUGGGCAGAUACAUGAGGAUCACCCAUGUUUAAGAAUGCCGAGAGGCAACUAGAAGGCCCUAGUACCU	–	–	553 nM	25.5 nM
CUCAGCAAGGAAGGAUAUGGGUUUUCGCACAUGAGGAUCACCCAUGUCGCAGUCCCUACGGGAUCCCAGAAGGUCUAUGCGUGG	–	–	260 nM	16.3 nM
UCGUAUACACAAGGAUAUCGAUGGCUUGUAGAUCCUACAUGAGGAUCACCCAUGUUUUUAUAUUGUGAGAAGGUGUAGUGUCGU	–	–	1320 nM	1210 nM
CCCUCAACAUGAGGAUCACCCAUGUAGGAUAUCGCUAUUGUAAUCAUGAAACAUGAUUACAAUAGCGAGAAGGACAUAUGUGGG	106 nM	49.8 nM	–	–
CCUCCGCAUUAGGAUAUCGUCACGGAAACGUGACGAGAAGGAAUGACAUGAGGAUCACCCAUGUUAACGUGAUG	52.2 nM	270 nM	–	–
AAAAGACAUGAGGAUCACCCAUGUCAAGACGUAGGAGGAUAUGUCGUGAAAAAAGACUUGACAGAAGGCCUGUGUC	–	–	18.7 nM	15.4 nM
AAUAACAGAGGAUAUACGAAAAUAAGCGGAAACGCAAAGGGACAUGAGGAUCACCCAUGUAGAAGGCUGGAUAA	32.6 nM	183 nM	–	–
ACGCUUUGGGAGAAGGUACGUUAAUUUUUUUCCACAUGAGGAUCACCCAUGUAAGGAUAUCCCGGCGUUAAAUAGGCUACAGCA	7.2 nM	8.14 nM	–	–
AAAAACGGAGGAUAUACAAAAAAAAAAAAAAAAAAAAUGGGACAUGAGGAUCACCCAUGUAGAAGGCCGAAAAA	72 nM	164 nM	–	–
GCGCGAAGCUAGGAUAUGGGAGCCGAAAGGCUCCCAGAAGGAGCCACAUGAGGAUCACCCAUGUGGUGAUCCUG	18.6 nM	38.6 nM	–	–
CGUUAAUAUCGAGGAUAUGUCUAGACACAUGAGGAUCACCCAUGUAUGUGUAUAGAAGGCGAUAUUAACAGCAUGUUACAUGCU	–	–	41 nM	16.7 nM
UGCAUGCUAGGAUAUACGGGACAUUAGGGUUCGUCGUAUGGACAUGAGGAUCACCCAUGUAGAAGGAGCGUGCU	18.6 nM	44.5 nM	–	–
UUUAGUUCAGGAUAUGUAGAUUUUAACAUGAGGAUCACCCAUGUAGAUCCUGAAUUAACUACAGAAGGGAACAUUU	19.8 nM	88.6 nM	–	–
ACUGCAUAGUCAGGAUAUGCAAAAGCAGAUGCAAAGCAUCUGAACAACACAUGAGGAUCACCCAUGUAGAAGGGACUGUGCAGU	23.3 nM	22.4 nM	–	–
CCUUGAUAAUAUCUUCACAUGAGGAUCACCCAUGUCGCUCGACAGGAUAUAUUUGAUUUGUUUAAGUAGAAGGGUCGCAGAUUC	–	–	123 nM	111 nM
ACAUGAGACUAAGGAUAUGAUGUACCUAUAUGUGACAUGAGGAUCACCCAUGUGGUAAGUAUGAUUCAGAAGGUAGAGAUAUGU	–	–	98.7 nM	32.6 nM
GGUGGACAUGAGGAUCACCCAUGUGAGGAUAUCGGCUGGCUAGUGGCGGAUGGCUUCUCGAGAAGGCGCAUAGU	76.9 nM	66 nM	–	–
ACCACGAUAGCGAUAUGAUCGAGAGAUCAUGUCGCUAUUUUUAGAAGGACAUGAGGAUCACCCAUGUAGGAUAUGGGACGUGGA	–	–	24.7 nM	10.3 nM
AAAGCGGGAUAGAAGGUCUGCUUGGUGUAUUACAUGAGGAUCACCCAUGUAGAAGGAUAUAUCUCAUUCUUGGGCUCACCCAAA	208 nM	367 nM	–	–
